{"source": "ChEMBL document CHEMBL4184168", "about": "“Anticancer activities of emetine prodrugs that are proteolytically activated by the prostate specific antigen (PSA) and evaluation of in vivo toxicity of emetine derivatives” (Bioorg Med Chem, 2017)", "key": {"Mus musculus [1]": {"test_system": "Mus musculus", "assay": "Toxicity in Balb/C mouse assessed as convulsion at 16 mg/kg, iv up to 1 min", "type": "organism-based", "settings": "in vivo", "method_in_brief": "(§1)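 Male Balb/c mice, eight weeks old, about 25 g. Single IV bolus of 200 μL, doses ranging from 8 to 100 mg/kg, in 1% DMSO/saline or 10% cremophor/saline; vehicle-only controls. Each dose tested in triplicate. Mice watched for convulsions, death and behaviour after injection to set the maximum tolerated dose.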"}, "Mus musculus [2]": {"test_system": "Mus musculus", "assay": "Toxicity in Balb/C mouse assessed as death at 16 mg/kg, iv up to 1 min", "type": "organism-based", "settings": "in vivo", "method_in_brief": "as §1"}, "Mus musculus [3]": {"test_system": "Mus musculus", "assay": "Toxicity in Balb/C mouse assessed death at >32 mg/kg, iv", "type": "organism-based", "settings": "in vivo"}, "[4]": {"assay": "Toxicity in iv dosed Balb/C mouse", "type": "organism-based", "settings": "in vivo", "method_in_brief": "as §1"}, "Mus musculus [5]": {"test_system": "Mus musculus", "assay": "Toxicity in Balb/C mouse assessed as change in behavior at >100 mg/kg, iv", "type": "organism-based", "settings": "in vivo", "method_in_brief": "as §1"}, "Mus musculus [6]": {"test_system": "Mus musculus", "assay": "Toxicity in Balb/C mouse assessed as mortality at >100 mg/kg, iv", "type": "organism-based", "settings": "in vivo", "method_in_brief": "as §1"}, "Mus musculus [7]": {"test_system": "Mus musculus", "assay": "Toxicity in Balb/C mouse assessed as convulsion at 33 mg/kg, iv measured at 1 min post dose", "type": "organism-based", "settings": "in vivo", "method_in_brief": "as §1"}, "Mus musculus [8]": {"test_system": "Mus musculus", "assay": "Toxicity in Balb/C mouse assessed as death at 33 mg/kg, iv measured at 1 min post dose", "type": "organism-based", "settings": "in vivo", "method_in_brief": "as §1"}, "Mus musculus [9]": {"test_system": "Mus musculus", "assay": "Toxicity in Balb/C mouse assessed as convulsion at >25 mg/kg, iv up to 1 min", "type": "organism-based", "settings": "in vivo", "method_in_brief": "as §1"}, "Mus musculus [10]": {"test_system": "Mus musculus", "assay": "Toxicity in Balb/C mouse assessed as death at >25 mg/kg, iv up to 1 min", "type": "organism-based", "settings": "in vivo", "method_in_brief": "as §1"}, "[11]": {"assay": "Stability in conditioned media assessed as parent compound remaining at […] after 72 hrs by HPLC-MS analysis", "type": "physicochemical", "settings": "read-out: Stability"}, "[12]": {"target": "T1, Prostate-specific antigen (PSA) (Homo sapiens, UniProt P07288)", "T1 sequence (P07288 whole entry)": "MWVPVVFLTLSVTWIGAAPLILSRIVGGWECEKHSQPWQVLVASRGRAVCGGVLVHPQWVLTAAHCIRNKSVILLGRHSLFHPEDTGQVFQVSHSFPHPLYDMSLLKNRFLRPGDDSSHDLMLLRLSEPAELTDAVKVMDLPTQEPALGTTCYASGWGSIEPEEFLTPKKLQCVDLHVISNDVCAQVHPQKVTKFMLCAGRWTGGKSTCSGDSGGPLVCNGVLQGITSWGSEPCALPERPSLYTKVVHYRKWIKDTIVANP", "assay": "Stability in PBS buffer assessed as human PSA mediated compound metabolism by measuring parent compound remaining at […] after 72 hrs by HPLC-MS analysis", "type": "ADME", "settings": "read-out: Stability"}, "[13]": {"assay": "Stability assessed as parent compound remaining at […] in presence of 10% FBS after 72 hrs by HPLC-MS analysis", "type": "physicochemical", "settings": "cattle, read-out: Stability"}, "Mus musculus [14]": {"test_system": "Mus musculus", "assay": "Toxicity in Balb/C mouse at >50 mg/kg, iv", "type": "organism-based", "settings": "in vivo", "method_in_brief": "as §1"}, "LNCaP [15]": {"test_system": "LNCaP", "assay": "Antiproliferative activity against human LNCAP cells expressing PSA after 3 days by MTT assay", "type": "functional, cell-based", "settings": "72 h", "method_in_brief": "(§2)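 LNCaP seeded at 5 × 10^3 cells/well; PC3, CWR22Rv1 and MDA-MB-231 at 2.5 × 10^3. The first three were grown in RPMI and MDA-MB-231 in DMEM, each with 10% FBS. After 24 h attachment, cells got final 10, 50, 100, 1000 or 10,000 nM (0.1% DMSO) in eight replicates. Viable cells by MTT on day 0, 3 and 5, A570 corrected at 650 nm. Experiments run at least twice.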"}, "PC-3 [16]": {"test_system": "PC-3", "assay": "Antiproliferative activity against human PC3 cells after 3 days by MTT assay", "type": "functional, cell-based", "settings": "PC-3, 72 h", "method_in_brief": "as §2"}, "[17]": {"assay": "Stability in PBS buffer assessed as parent compound remaining at […] after 72 hrs by HPLC-MS analysis", "type": "physicochemical", "settings": "read-out: Stability"}, "MDA-MB-231": {"test_system": "MDA-MB-231", "assay": "Antiproliferative activity against human MDA-MB-231 cells at 50 to 10000 nM after 3 days by MTT assay", "type": "functional, cell-based", "method_in_brief": "as §2"}, "PC-3 [18]": {"test_system": "PC-3", "assay": "Antiproliferative activity against human PC3 cells at 50 to 10000 nM after 3 days by MTT assay", "type": "functional, cell-based", "method_in_brief": "as §2"}, "CWR22R": {"test_system": "CWR22R", "assay": "Antiproliferative activity against human CWR22Rv1 cells expressing PSA after 3 days by MTT assay", "type": "functional, cell-based", "settings": "22Rv1, 72 h", "method_in_brief": "as §2"}, "LNCaP [19]": {"test_system": "LNCaP", "assay": "Potency index, ratio of emetine IC50 to compound IC50 for human LNCAP cells expressing PSA", "type": "functional"}, "Mus musculus [20]": {"test_system": "Mus musculus", "assay": "Toxicity in Balb/C mouse assessed as convulsions at >25 mg/kg, iv", "type": "organism-based", "settings": "in vivo", "method_in_brief": "as §1"}, "[21]": {"target": "T2, Prostate-specific antigen (Homo sapiens, UniProt P07288)", "T2 sequence (P07288 whole entry)": "T1 sequence (P07288 whole entry)", "assay": "Prodrug activation assessed as human PSA-mediated 4-((S)-1-(L-Alanyl)pyrrolidine-2-carboxamido)benzyl (R)-1-(((2R,3R,11bS)-3-ethyl-9,10-dimethoxy-1,3,4,6,7,11b-hexahydro-2Hpyrido[2,1-a]isoquinolin-2-yl)methyl)-6,7-dimethoxy-3,4-dihydroisoquinoline-2(1H)-carboxylate formation measured over 24 hrs by LC-MS analysis", "method_in_brief": "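10 mM DMSO stock diluted to 200 μM final in PSA buffer (50 mM Tris·HCl, 100 mM NaCl, pH 7.4) with purified PSA at 20 μg/mL final and 2% DMSO. Shaken at 37 °C. Aliquots taken at time points, quenched with cold acetonitrile, held on ice, centrifuged, then analysed by reversed-phase C18 HPLC (215/285 nm) and mass spectrometry.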"}}, "note": "Active and inactive are the calls of the source. The rule behind the calls is not given here. *1 amine or outer side, *2 acyl side, *3 side chain or, on linkers, in order; H or OH if unused. Where a SMILES comes first, the peptide text is derived from it. [ ]: non-standard residue; d: D form. The star is where a group is joined. Emetine(N2') = CC[C@H]1CN2CCc3cc(OC)c(OC)cc3[C@@H]2C[C@@H]1C[C@@H]1c2cc(OC)c(OC)cc2CCN1*; PABC = O=C(OCc1ccc(N[*:1])cc1)[*:2]"}
{"smiles": "CC[C@H]1CN2CCc3cc(OC)c(OC)cc3[C@@H]2C[C@@H]1C[C@@H]1c2cc(OC)c(OC)cc2CCN1C(=O)[C@@H]1CCCN1C(=O)[C@H](C)N", "values": [{"measurement": "Activity", "setting": "Mus musculus [1]", "result": "Toxic"}, {"measurement": "Activity", "setting": "Mus musculus [2]", "result": "Toxic"}]}
{"smiles": "CC[C@H]1CN2CCc3cc(OC)c(OC)cc3[C@@H]2C[C@@H]1C[C@@H]1c2cc(OC)c(OC)cc2CCN1C(=O)OCc1ccc(NC(=O)[C@@H]2CCCN2C(=O)[C@H](C)N)cc1", "values": [{"measurement": "Activity", "setting": "Mus musculus [3]", "result": "Toxic"}, {"measurement": "MTD", "setting": "[4]", "result": 32, "unit": "mg/kg"}]}
{"smiles": "CC[C@H]1CN2CCc3cc(OC)c(OC)cc3[C@@H]2C[C@@H]1C[C@@H]1c2cc(OC)c(OC)cc2CCN1C(=S)[S-].[Na+]", "values": [{"measurement": "Activity", "setting": "Mus musculus [5]", "result": "Non-Toxic"}, {"measurement": "MTD", "setting": "[4]", "result": "> 100", "unit": "mg/kg"}, {"measurement": "Activity", "setting": "Mus musculus [6]", "result": "Non-Toxic"}]}
{"smiles": "CC[C@H]1CN2CCc3cc(OC)c(OC)cc3[C@@H]2C[C@@H]1C[C@@H]1c2cc(OC)c(OC)cc2CCN1C(=O)OCc1ccc(NC(=O)[C@@H]2CCCN2C(=O)[C@H](C)NC(=O)[C@@H]2CCCN2C(=O)[C@H](C)NC(C)=O)cc1", "note": "(Ac-APAP[PABC]-{Emetine(N2')})", "values": [{"measurement": "Activity", "setting": "Mus musculus [7]", "result": "Toxic"}, {"measurement": "Activity", "setting": "Mus musculus [8]", "result": "Toxic"}]}
{"smiles": "CC[C@H]1CN2CCc3cc(OC)c(OC)cc3[C@@H]2C[C@@H]1C[C@@H]1c2cc(OC)c(OC)cc2CCN1C(=O)OCc1ccc(NC(=O)[C@@H]2CCCN2C(=O)[C@H](C)NC(=O)[C@@H]2CCCN2C(=O)CNC(=O)[C@H](C)NC(=O)[C@@H]2CCCN2C(=O)CNC(=O)[C@H](CO)NC(=O)[C@H](C)NC(C)=O)cc1", "note": "(Ac-ASGPAGPAP[PABC]-{Emetine(N2')})", "values": [{"measurement": "Activity", "setting": "Mus musculus [9]", "result": "Toxic"}, {"measurement": "MTD", "setting": "[4]", "result": 25, "unit": "mg/kg"}, {"measurement": "Activity", "setting": "Mus musculus [10]", "result": "Toxic"}]}
{"smiles": "CC[C@H]1CN2CCc3cc(OC)c(OC)cc3[C@@H]2C[C@@H]1C[C@@H]1c2cc(OC)c(OC)cc2CCN1C(=O)OCc1ccc(NC(=O)[C@H](CC(C)C)NC(=O)[C@@H](N)CO)cc1", "values": [{"measurement": "remaining at 72 h", "setting": "[11]", "result": 100, "unit": "%"}, {"measurement": "MTD", "setting": "[4]", "result": 50, "unit": "mg/kg"}, {"measurement": "remaining at 72 h", "setting": "[12]", "result": 100, "unit": "%"}, {"measurement": "remaining at 72 h", "setting": "[13]", "result": 100, "unit": "%"}, {"measurement": "Activity", "setting": "Mus musculus [14]", "result": "Toxic"}, {"measurement": "IC50", "setting": "LNCaP [15]", "result": 100, "unit": "nM"}, {"measurement": "IC50", "setting": "PC-3 [16]", "result": 100, "unit": "nM"}, {"measurement": "remaining at 72 h", "setting": "[17]", "result": 100, "unit": "%"}]}
{"smiles": "CC[C@H]1CN2CCc3cc(OC)c(OC)cc3[C@@H]2C[C@@H]1C[C@H]1NCCc2cc(OC)c(OC)cc21", "note": "[EMETINE]", "values": [{"measurement": "Activity", "setting": "MDA-MB-231", "result": "Active"}, {"measurement": "MTD", "setting": "[4]", "result": 8, "unit": "mg/kg"}, {"measurement": "Activity", "setting": "PC-3 [18]", "result": "Active"}, {"measurement": "Activity", "setting": "Mus musculus [1]", "result": "Toxic"}, {"measurement": "IC50", "setting": "CWR22R", "result": 30.8, "unit": "nM"}, {"measurement": "Activity", "setting": "Mus musculus [2]", "result": "Toxic"}]}
{"smiles": "CC[C@H]1CN2CCc3cc(OC)c(OC)cc3[C@@H]2C[C@@H]1C[C@@H]1c2cc(OC)c(OC)cc2CCN1C(=O)OCc1ccc(NC(=O)[C@@H]2CCCN2C(=O)[C@H](C)NC(=O)[C@H](CCC(N)=O)NC(=O)[C@H](CC(C)C)NC(=O)[C@H](CCCCN)NC(=O)[C@H](CO)NC(=O)[C@H](CO)NC(=O)[C@H](Cc2cnc[nH]2)NC(C)=O)cc1", "note": "(Ac-HSSKLQAP[PABC]-{Emetine(N2')})", "values": [{"measurement": "Activity", "setting": "MDA-MB-231", "result": "Active"}, {"measurement": "Ratio IC50", "setting": "LNCaP [19]", "result": 24}, {"measurement": "Activity", "setting": "Mus musculus [20]", "result": "Toxic"}, {"measurement": "Drug metabolism", "setting": "[21]", "result": "Metabolite_Notdetected"}, {"measurement": "Activity", "setting": "PC-3 [18]", "result": "Active"}]}
